Test results taken from ChEMBL document CHEMBL1158613, “Novel trivalent anti-influenza reagent” (Bioorg Med Chem Lett, 2010).
Active and inactive are the calls of the source. The calls are words filed in the database; no cut-off is given here.

Columns and labels:
[1] = Aqueous solubility of the compound; format: physicochemical; conditions: buffer
[2] = system: Influenza A virus; assay: Antiviral activity against Influenza A/PR/8/1934 (H1N1) infected in MDCK cells assessed as of viral plaque formation at 4 degC relative to control; format: functional, A/Puerto Rico/8/1934(H1N1)
Outline: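 Plaque reduction assay in MDCK cells infected with A/PR/8/1934 (H1N1), with compound at 400 μM during virus adsorption at 4 °C. Plaques were counted and expressed as a percentage of the virus-only control. Uninoculated cells served as the no-virus control. Single concentration only, with no dose range.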

[3] = system: Influenza A virus; assay: Antiviral activity against Influenza A/PR/8/1934 (H1N1) infected in MDCK cells assessed as viral plaque formation at 35 degC relative to control; format: functional, A/Puerto Rico/8/1934(H1N1)
Outline: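 Plaque reduction assay in MDCK cells with A/PR/8/1934 (H1N1), with compound at 400 μM present during virus adsorption at 35 °C. The plaque count is given as a percentage of plaques in the virus-only control, and uninoculated cells were the blank. A single concentration was tested.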

[4] = system: Influenza A virus; assay: Inhibition of Influenza A/PR/8/1934 (H1N1)-induced hemagglutinination of chicken RBC; format: functional, organism-based; conditions: A/Puerto Rico/8/1934(H1N1)

| Structure (SMILES) | solubility [1] | Activity [2] [%] | Activity [3] [%] | inhibition [4] |
| --- | --- | --- | --- | --- |
| CC(=O)N[C@H]1[C@@H]([C@@H](O)[C@H](O)CO)O[C@](O[C@H]2[C@@H](O)[C@@H](CO)O[C@@H](O[C@H]3[C@@H](O)[C@@H](O)[C@H](OCCCCCCNC(=O)CCC(N)C(=O)NCCOCCOCCC(=O)Nc4ccc(C(c5ccc(NC(=O)CCOCCOCCNC(=O)C(N)CCC(=O)NCCCCCCO[C@@H]6O[C@H](CO)[C@@H](O[C@@H]7O[C@H](CO)[C@H](O)[C@H](O[C@@]8(C(=O)O)C[C@H](O)[C@@H](NC(C)=O)[C@@H]([C@@H](O)[C@H](O)CO)O8)[C@H]7O)[C@@H](O)[C@H]6O)cc5)c5ccc(NC(=O)CCOCCOCCNC(=O)C(N)CCC(=O)NCCCCCCO[C@@H]6O[C@H](CO)[C@@H](O[C@@H]7O[C@H](CO)[C@H](O)[C@H](O[C@@]8(C(=O)O)C[C@H](O)[C@@H](NC(C)=O)[C@@H]([C@@H](O)[C@H](O)CO)O8)[C@H]7O)[C@@H](O)[C@H]6O)cc5)cc4)O[C@@H]3CO)[C@@H]2O)(C(=O)O)C[C@@H]1O (some centres undefined) | Soluble | 67.2 | 56.6 | inactive |
| NC(CCC(=O)NCCCCCCO[C@@H]1O[C@H](CO)[C@@H](O[C@@H]2O[C@H](CO)[C@H](O)[C@H](O)[C@H]2O)[C@@H](O)[C@H]1O)C(=O)NCCOCCOCCOc1ccc(C(c2ccc(OCCOCCOCCNC(=O)C(N)CCC(=O)NCCCCCCO[C@@H]3O[C@H](CO)[C@@H](O[C@@H]4O[C@H](CO)[C@H](O)[C@H](O)[C@H]4O)[C@@H](O)[C@H]3O)cc2)c2ccc(OCCOCCOCCNC(=O)C(N)CCC(=O)NCCCCCCO[C@@H]3O[C@H](CO)[C@@H](O[C@@H]4O[C@H](CO)[C@H](O)[C@H](O)[C@H]4O)[C@@H](O)[C@H]3O)cc2)cc1 (some centres undefined) | Soluble | 72.4 | 77.1 | – |
| NC(CCC(=O)NCCCCCCO[C@@H]1O[C@H](CO)[C@@H](O[C@@H]2O[C@H](CO)[C@H](O)[C@H](O)[C@H]2O)[C@@H](O)[C@H]1O)C(=O)NCCOCCOCCC(=O)Nc1ccc(C(c2ccc(NC(=O)CCOCCOCCNC(=O)C(N)CCC(=O)NCCCCCCO[C@@H]3O[C@H](CO)[C@@H](O[C@@H]4O[C@H](CO)[C@H](O)[C@H](O)[C@H]4O)[C@@H](O)[C@H]3O)cc2)c2ccc(NC(=O)CCOCCOCCNC(=O)C(N)CCC(=O)NCCCCCCO[C@@H]3O[C@H](CO)[C@@H](O[C@@H]4O[C@H](CO)[C@H](O)[C@H](O)[C@H]4O)[C@@H](O)[C@H]3O)cc2)cc1 (some centres undefined) | Soluble | 100 | 100 | – |
| CC(=O)N[C@H]1[C@@H]([C@@H](O)[C@H](O)CO)O[C@](O[C@H]2[C@@H](O)[C@@H](CO)O[C@@H](O[C@H]3[C@@H](O)[C@@H](O)[C@H](OCCCCCCNC(=O)CCC(N)C(=O)NCCOCCOCCOc4ccc(C(c5ccc(OCCOCCOCCNC(=O)C(N)CCC(=O)NCCCCCCO[C@@H]6O[C@H](CO)[C@@H](O[C@@H]7O[C@H](CO)[C@H](O)[C@H](O[C@@]8(C(=O)O)C[C@H](O)[C@@H](NC(C)=O)[C@@H]([C@@H](O)[C@H](O)CO)O8)[C@H]7O)[C@@H](O)[C@H]6O)cc5)c5ccc(OCCOCCOCCNC(=O)C(N)CCC(=O)NCCCCCCO[C@@H]6O[C@H](CO)[C@@H](O[C@@H]7O[C@H](CO)[C@H](O)[C@H](O[C@@]8(C(=O)O)C[C@H](O)[C@@H](NC(C)=O)[C@@H]([C@@H](O)[C@H](O)CO)O8)[C@H]7O)[C@@H](O)[C@H]6O)cc5)cc4)O[C@@H]3CO)[C@@H]2O)(C(=O)O)C[C@@H]1O (some centres undefined) | Soluble | 15.5 | 45.6 | inactive |
